Assay results taken from ChEMBL document CHEMBL4196175, “First SAR Study for Overriding NRAS Mutant Driven Acute Myeloid Leukemia” (J Med Chem, 2018).
The source made the active and inactive calls. No cut-off for these calls is given here.

Experiments:
[1] = Metabolic stability in rat liver microsomes assessed as compound remaining at 1 uM after 30 mins; assay type: ADME, microsome; details: read-out: Stability
OCI-AML-3 [2] = assay: Growth inhibition of ACK1/GCK knockdown human OCI-AML3 cells harboring NRAS-Q61L mutant at 0.2 uM after 72 hrs by celltiter-glo assay; assay type: functional, cell-based
[3] = Growth inhibition of parental mouse BA/F3 cells after 72 hrs by celltiter-glo assay; assay type: cell-based, BaF3
[4] = Growth inhibition of parental human U937 cells after 72 hrs by celltiter-glo assay; assay type: cell-based, U-937
[5] = Metabolic stability in dog liver microsomes assessed as compound remaining at 1 uM after 30 mins; assay type: ADME, Canis lupus familiaris, microsome; details: read-out: Stability
CYP2C9 = CYP2C9 (Homo sapiens, UniProt P11712); assay: Inhibition of CYP2C9 (unknown origin) assessed as activity remaining at 10 uM relative to control; assay type: ADME; details: read-out: Activity
[6] = molecular target: T1, Mitogen-activated protein kinase kinase kinase kinase 2 (Homo sapiens) (UniProt Q12851); assay: Inhibition of GCK in human OCI-AML3 cells harboring NRAS Q61L mutant assessed as reduction in JNK phosphorylation at T183/Y185 at 1 uM after 2 hrs by Western blot analysis; assay type: cell-based
T1 sequence (whole entry): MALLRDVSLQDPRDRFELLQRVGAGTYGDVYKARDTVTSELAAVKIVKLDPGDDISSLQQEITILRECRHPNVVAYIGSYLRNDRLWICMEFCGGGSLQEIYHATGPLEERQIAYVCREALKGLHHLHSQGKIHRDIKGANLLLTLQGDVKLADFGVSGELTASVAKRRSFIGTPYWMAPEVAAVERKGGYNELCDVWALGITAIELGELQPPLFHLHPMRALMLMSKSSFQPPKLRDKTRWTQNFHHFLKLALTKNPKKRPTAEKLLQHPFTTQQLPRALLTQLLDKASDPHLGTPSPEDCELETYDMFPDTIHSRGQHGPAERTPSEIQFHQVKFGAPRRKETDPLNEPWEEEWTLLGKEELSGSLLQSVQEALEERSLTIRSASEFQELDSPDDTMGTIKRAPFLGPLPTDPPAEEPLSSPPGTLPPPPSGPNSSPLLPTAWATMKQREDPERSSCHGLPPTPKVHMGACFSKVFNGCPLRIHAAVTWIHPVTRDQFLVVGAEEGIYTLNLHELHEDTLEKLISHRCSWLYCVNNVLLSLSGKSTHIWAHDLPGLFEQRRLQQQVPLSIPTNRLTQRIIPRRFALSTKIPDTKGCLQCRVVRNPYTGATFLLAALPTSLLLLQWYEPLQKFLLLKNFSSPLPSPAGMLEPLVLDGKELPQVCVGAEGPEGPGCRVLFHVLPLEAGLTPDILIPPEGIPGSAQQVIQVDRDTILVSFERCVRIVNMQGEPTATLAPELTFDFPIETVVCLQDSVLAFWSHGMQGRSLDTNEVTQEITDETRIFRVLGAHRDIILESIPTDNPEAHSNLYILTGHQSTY
Summary of the method: (§1)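 Ba/F3-NRAS-G12D or OCI-AML3 cells exposed 2 h to compounds (1 µM, or a dose series in OCI-AML3); phospho-p70S6K1, phospho-AKT S473, phospho-JNK and phospho-p38 assessed by western blot, actin as loading control.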

Activated CDC42 kinase 1 [7] = molecular target: T2, Activated CDC42 kinase 1 (Homo sapiens, UniProt Q07912); assay: Inhibition of ACK1 in human OCI-AML3 cells harboring NRAS Q61L mutant assessed as reduction in AKT phosphorylation at S473 at 1 uM after 2 hrs by Western blot analysis; assay type: cell-based; summary of the method: as §1
Target sequence in this assay (Q07912 whole entry, looked up): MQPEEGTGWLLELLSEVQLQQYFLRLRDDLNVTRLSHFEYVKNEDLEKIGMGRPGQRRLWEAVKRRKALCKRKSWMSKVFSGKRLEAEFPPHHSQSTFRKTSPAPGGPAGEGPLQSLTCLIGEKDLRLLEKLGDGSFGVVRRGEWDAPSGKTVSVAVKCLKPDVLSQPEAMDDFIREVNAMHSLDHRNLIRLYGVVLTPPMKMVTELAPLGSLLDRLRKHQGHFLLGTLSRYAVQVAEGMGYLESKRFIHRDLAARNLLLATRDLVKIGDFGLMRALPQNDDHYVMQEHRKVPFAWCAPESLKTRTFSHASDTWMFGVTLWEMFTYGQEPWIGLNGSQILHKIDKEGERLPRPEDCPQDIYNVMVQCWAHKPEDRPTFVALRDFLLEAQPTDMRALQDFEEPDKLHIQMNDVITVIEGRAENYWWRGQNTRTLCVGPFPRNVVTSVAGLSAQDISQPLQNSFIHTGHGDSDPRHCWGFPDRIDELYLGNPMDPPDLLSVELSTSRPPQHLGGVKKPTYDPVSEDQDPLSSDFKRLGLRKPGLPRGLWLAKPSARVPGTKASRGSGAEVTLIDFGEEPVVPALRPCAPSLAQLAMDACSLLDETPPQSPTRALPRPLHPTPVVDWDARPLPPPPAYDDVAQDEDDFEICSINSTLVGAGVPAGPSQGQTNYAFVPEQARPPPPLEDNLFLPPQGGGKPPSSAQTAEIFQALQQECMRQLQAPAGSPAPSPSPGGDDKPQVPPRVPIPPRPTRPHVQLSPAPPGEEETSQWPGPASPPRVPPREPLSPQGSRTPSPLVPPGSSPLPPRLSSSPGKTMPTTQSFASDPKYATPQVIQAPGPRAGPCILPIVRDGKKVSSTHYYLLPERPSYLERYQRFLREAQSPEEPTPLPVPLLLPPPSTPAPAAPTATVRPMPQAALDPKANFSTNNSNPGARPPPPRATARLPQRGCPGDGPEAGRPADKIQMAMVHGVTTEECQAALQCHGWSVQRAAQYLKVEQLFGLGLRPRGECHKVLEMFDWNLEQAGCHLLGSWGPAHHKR

OCI-AML-3 [8] = assay: Growth inhibition of human OCI-AML3 cells harboring NRAS-Q61L mutant after 72 hrs by celltiter-glo assay; assay type: functional; details: OCI-AML-3, 72 h
[9] = molecular target: Activated CDC42 kinase 1 (Mus musculus) (UniProt O54967); assay: Inhibition of ACK1 in mouse BA/F3 cells harboring NRAS-G12D mutant assessed as reduction in AKT phosphorylation at S473 at 1 uM after 2 hrs by Western blot analysis; assay type: cell-based; summary of the method: as §1
[10] = molecular target: Activated CDC42 kinase 1 (Mus musculus) (UniProt O54967); assay: Inhibition of ACK1 in mouse BA/F3 cells harboring NRAS-G12D mutant assessed as reduction in P70S6K1 phosphorylation at Thr421/Ser424 at 1 uM after 2 hrs by Western blot analysis; assay type: cell-based; summary of the method: as §1
[11] = Metabolic stability in human liver microsomes assessed as compound remaining at 1 uM after 30 mins; assay type: ADME, microsome; details: read-out: Stability
[12] = molecular target: T3, Mitogen-activated protein kinase kinase kinase kinase 2 (Homo sapiens, UniProt Q12851); assay: Inhibition of GCK (unknown origin) by radiometric biochemical kinase assay
T3 sequence (Q12851 whole entry): T1 sequence (whole entry)

Mus musculus = species on record: Mus musculus; assay: Inhibition of ACK1/GCK in mouse BA/F3 cells assessed as reduction in NRAS-G12D mutant-mediated cell proliferation after 72 hrs by celltiter-glo assay; assay type: cell-based
CYP2D6 = CYP2D6 (Homo sapiens, UniProt P10635); assay: Inhibition of CYP2D6 (unknown origin) assessed as activity remaining at 10 uM relative to control; assay type: ADME; details: read-out: Activity
Activated CDC42 kinase 1 [13] = molecular target: T2, Activated CDC42 kinase 1; assay: Inhibition of ACK1 (unknown origin) by radiometric biochemical kinase assay
Target sequence in this assay (Q07912 whole entry): as the sequence (Q07912 whole entry, looked up) above

CYP1A2 = molecular target: T4, CYP1A2 (Homo sapiens, UniProt P05177); assay: Inhibition of CYP1A2 (unknown origin) assessed as activity remaining at 10 uM relative to control; assay type: ADME; details: read-out: Activity
T4 sequence (P05177 whole entry): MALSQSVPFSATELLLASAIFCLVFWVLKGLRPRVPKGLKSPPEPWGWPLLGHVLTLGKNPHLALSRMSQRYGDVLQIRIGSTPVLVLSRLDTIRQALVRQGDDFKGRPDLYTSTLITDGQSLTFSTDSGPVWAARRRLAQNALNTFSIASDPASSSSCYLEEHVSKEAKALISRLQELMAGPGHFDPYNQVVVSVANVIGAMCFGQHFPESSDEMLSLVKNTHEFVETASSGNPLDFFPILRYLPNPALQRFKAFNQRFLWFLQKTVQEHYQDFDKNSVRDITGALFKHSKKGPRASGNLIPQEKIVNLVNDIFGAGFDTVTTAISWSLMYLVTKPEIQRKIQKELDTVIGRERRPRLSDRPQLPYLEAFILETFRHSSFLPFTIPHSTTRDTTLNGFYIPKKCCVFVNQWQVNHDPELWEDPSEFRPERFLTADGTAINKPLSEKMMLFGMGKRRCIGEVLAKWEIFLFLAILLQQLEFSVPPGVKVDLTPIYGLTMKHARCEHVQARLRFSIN

[14] = molecular target: T1, Mitogen-activated protein kinase kinase kinase kinase 2 (Homo sapiens); assay: Inhibition of GCK in human OCI-AML3 cells harboring NRAS Q61L mutant assessed as reduction in p38 phosphorylation at Thr180/Tyr182 at 1 uM after 2 hrs by Western blot analysis; assay type: cell-based; summary of the method: as §1
OCI-AML-3 [15] = assay: Inhibition of anchorage-independent cell growth in human OCI-AML3 cells harboring NRAS Q61L mutant assessed as reduction in colony size at 0.1 to 1 uM after 14 days by iodonitrotetrazolium chloride staining-based soft agar assay; assay type: functional
Summary of the method: (§2)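 OCI-AML3 cells embedded in 0.7% low-melting agar, incubated 2 weeks with compound at 0.1 or 1 µM; colony number and colony size per well measured by automated image analysis; n = 3 per condition, SD, one-way ANOVA.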

OCI-AML-3 [16] = assay: Inhibition of anchorage-independent cell growth in human OCI-AML3 cells harboring NRAS Q61L mutant assessed as reduction in colony number at 0.1 to 1 uM after 14 days by iodonitrotetrazolium chloride staining-based soft agar assay; assay type: functional; summary of the method: as §2

CYP2D6, sequence (P10635 whole entry): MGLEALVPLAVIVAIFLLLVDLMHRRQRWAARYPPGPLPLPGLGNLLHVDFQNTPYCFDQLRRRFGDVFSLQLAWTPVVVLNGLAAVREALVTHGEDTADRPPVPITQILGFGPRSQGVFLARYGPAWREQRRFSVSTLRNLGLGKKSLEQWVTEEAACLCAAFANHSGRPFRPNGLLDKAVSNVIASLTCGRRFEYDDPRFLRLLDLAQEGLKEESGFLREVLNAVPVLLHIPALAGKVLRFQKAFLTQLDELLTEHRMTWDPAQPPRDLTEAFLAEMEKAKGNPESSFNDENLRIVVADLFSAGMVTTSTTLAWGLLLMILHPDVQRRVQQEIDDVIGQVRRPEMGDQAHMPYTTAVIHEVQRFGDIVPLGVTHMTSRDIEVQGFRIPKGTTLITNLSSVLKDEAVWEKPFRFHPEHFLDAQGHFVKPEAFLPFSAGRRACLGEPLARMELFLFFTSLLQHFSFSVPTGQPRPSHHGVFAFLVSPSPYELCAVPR
CYP2C9, sequence (P11712 whole entry): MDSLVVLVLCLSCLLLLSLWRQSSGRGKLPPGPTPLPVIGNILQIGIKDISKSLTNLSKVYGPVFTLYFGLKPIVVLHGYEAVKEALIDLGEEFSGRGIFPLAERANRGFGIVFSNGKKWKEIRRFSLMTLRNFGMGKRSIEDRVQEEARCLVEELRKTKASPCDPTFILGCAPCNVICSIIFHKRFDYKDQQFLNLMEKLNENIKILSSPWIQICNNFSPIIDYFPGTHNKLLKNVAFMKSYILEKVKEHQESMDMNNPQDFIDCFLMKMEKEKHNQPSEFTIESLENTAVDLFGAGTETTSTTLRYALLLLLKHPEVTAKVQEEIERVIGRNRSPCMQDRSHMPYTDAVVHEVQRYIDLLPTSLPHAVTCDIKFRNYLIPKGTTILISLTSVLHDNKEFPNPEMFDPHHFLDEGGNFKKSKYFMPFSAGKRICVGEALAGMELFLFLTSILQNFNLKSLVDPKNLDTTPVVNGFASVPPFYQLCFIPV
Activated CDC42 kinase 1 (Mus musculus), sequence (O54967 whole entry): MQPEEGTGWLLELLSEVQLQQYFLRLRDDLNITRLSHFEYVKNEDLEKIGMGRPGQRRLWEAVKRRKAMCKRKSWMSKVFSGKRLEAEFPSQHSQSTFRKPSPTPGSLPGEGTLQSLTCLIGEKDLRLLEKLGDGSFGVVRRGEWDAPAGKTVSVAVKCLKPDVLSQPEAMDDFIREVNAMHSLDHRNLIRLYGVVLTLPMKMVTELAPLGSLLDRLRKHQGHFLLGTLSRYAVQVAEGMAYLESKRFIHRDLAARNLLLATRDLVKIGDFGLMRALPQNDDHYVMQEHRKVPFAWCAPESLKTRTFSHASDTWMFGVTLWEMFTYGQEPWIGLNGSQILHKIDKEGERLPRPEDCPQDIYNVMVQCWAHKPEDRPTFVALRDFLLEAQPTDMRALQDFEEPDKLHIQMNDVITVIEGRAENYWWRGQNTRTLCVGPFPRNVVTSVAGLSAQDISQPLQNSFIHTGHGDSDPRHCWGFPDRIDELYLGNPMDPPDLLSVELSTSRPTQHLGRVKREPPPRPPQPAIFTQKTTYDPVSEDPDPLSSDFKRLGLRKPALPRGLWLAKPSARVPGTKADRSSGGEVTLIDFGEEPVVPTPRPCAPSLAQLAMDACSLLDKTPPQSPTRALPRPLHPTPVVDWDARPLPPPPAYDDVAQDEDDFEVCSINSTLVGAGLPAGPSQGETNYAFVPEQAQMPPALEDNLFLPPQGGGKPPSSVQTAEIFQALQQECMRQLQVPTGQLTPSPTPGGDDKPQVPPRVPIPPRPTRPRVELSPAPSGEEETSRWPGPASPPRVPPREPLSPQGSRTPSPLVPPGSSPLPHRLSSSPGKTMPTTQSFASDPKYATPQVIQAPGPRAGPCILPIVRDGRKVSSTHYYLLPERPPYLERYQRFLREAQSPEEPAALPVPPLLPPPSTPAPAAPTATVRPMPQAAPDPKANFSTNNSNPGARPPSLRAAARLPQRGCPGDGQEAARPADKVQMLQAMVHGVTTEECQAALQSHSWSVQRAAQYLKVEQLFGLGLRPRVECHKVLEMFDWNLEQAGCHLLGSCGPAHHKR

| Compound | remaining at 0.5 h, 1 µM [1] [%] | growth inhibition (GI) (OCI-AML-3 [2]) | GI50 at 72 h [3] [nM] | GI50 at 72 h [4] [nM] | remaining at 0.5 h, 1 µM [5] [%] | activity at 10 µM (CYP2C9) [%] | reduction in JNK phosphorylation (qualitative call) [6] | reduction in AKT S473 phosphorylation (qualitative) (Activated CDC42 kinase 1 [7]) | GI50 (OCI-AML-3 [8]) [nM] | reduction in AKT S473 phosphorylation (qualitative) [9] | reduction in P70S6K1 phosphorylation (active/inactive) [10] | remaining at 0.5 h, 1 µM [11] [%] | IC50 [12] [nM] | GI50 (Mus musculus) [nM] | activity at 10 µM (CYP2D6) [%] | IC50 (Activated CDC42 kinase 1 [13]) [nM] | activity at 10 µM (CYP1A2) [%] | inhibition [14] | growth inhibition (GI) (OCI-AML-3 [15]) | growth inhibition (GI) (OCI-AML-3 [16]) |
| --- | --- | --- | --- | --- | --- | --- | --- | --- | --- | --- | --- | --- | --- | --- | --- | --- | --- | --- | --- | --- |
| CCN1CCN(C(=O)c2ccc(Nc3ncc4c(n3)N(C)C(=O)N(c3cc(NC(=O)c5cccc(C(F)(F)F)c5)ccc3C)C4)cn2)CC1 | 38.3 | Active | 728 | 6480 | 23.3 | 29 | Active | Active | 122 | Active | Active | 24.6 | 2 | 107 | 32.8 | 13 | 81.8 | Active | – | – |
| Cc1cc(Nc2ncc3c(n2)N(C)C(=O)N(c2cc(NC(=O)c4cccc(C(F)(F)F)c4)ccc2C)C3)n(C)n1 | 82.3 | Active | 2060 | 2460 | 69.9 | 38.3 | Active | Active | 208 | Active | Active | 69.2 | 5 | 129 | 72 | 9 | 88.2 | Active | – | – |
| Cc1ccc(Nc2ncc3c(n2)N(C)C(=O)N(c2cc(NC(=O)c4ccc(CN5CCC(N(C)C)C5)c(C(F)(F)F)c4)ccc2C)C3)cn1 (centres undefined) | 76.5 | – | 636 | 1970 | 43.1 | 55.1 | Active | Active | 37 | Active | Active | 57.5 | 2 | 23 | 4.9 | 6 | 67.5 | Active | Active | Active |
| CC(=O)N1CCN(c2ccc(Nc3ncc4c(n3)N(C)C(=O)N(c3cc(NC(=O)c5cccc(C(F)(F)F)c5)ccc3C)C4)cn2)CC1 | 75.4 | Active | 402 | 2480 | 38 | 15.6 | – | – | 179 | – | – | 47.3 | 1 | 59 | 83.1 | 8 | 87.2 | – | Active | Active |
| Cc1ccc(NC(=O)c2cccc(C(F)(F)F)c2)cc1N1Cc2cnc(N)nc2N(C)C1=O | 81.3 | – | 2110 | 4970 | 67.9 | 68.1 | Active | Active | 466 | Active | Active | 84.4 | 28 | 223 | 82.2 | 18 | 89.2 | Active | Active | Active |
